SENP8 block-1: SENP8 (human) protease inhibition | Q96LD8 | recombinant SENP8, Nedd8 substrate fluorescence | inhibition, % at 20 µM | actives 0.64% (n = 360,000); in the data active = inhibition mostly above about 40%, no sharp cut-off; inactive = mostly below about 27%
HSP90 inh: blocks HSP90-mediated luciferase refolding in reticulocyte lysate; inhibition, % at 5.6 µM; actives 0.91% (n = 290,000); AID 1789; Rabbit reticulocyte lysate, luciferase refolding luminescence, 3 h;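 active = inhibition above the screen-wide mean plus 3 SD, computed separately per campaign, cut at about 16% in these data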;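 also: inhibitors lower the luminescence because luciferase stays unfolded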
SENP8 block-2: inhibitors of human SENP8 protease; inhibition, % at 10 µM; Q96LD8; purified SENP8, Z-RLRGG-aminoluciferin cleavage, luminescence; actives 1.2% (n = 330,000); AID 2540; in the data active = inhibition above about 50%
SENP6 inh: blocks the human protease SENP6; Q9GZR1; Recombinant SENP6 catalytic domain, aminoluciferin luminescence; inhibition, % at 10 µM; actives 1.8% (n = 330,000); AID 2599;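 active = inhibition above about 50% at the single tested dose, limit read from the data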
Target sequence (Q9GZR1 628-1112 limits assumed): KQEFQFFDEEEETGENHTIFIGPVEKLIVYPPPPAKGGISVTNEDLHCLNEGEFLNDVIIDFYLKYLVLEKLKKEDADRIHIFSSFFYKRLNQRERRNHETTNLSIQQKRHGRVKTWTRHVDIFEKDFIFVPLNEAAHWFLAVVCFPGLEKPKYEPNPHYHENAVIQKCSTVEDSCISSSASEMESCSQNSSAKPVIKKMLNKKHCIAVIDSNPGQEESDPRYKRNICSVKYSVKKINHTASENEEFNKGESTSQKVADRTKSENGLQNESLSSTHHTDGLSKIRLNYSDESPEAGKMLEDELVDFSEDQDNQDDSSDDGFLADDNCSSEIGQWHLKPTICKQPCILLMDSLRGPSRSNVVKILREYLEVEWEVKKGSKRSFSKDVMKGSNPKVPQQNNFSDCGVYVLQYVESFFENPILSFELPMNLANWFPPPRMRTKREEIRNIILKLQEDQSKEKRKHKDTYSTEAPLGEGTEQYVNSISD
SENP7 block: SENP7 protease inhibition; recombinant SENP7, Z-RLRGG-aminoluciferin luminescence, 40 min; inhibition, % at 5 µM; actives 1.5% (n = 330,000); AID 434973;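 active = inhibition above about 50% at the single test dose, limit read from the data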
SENP1 inh: inhibitors of human SENP1 SUMO protease catalytic domain. recombinant SENP1 catalytic domain, CyPet-SUMO1-YPet FRET cleavage. inhibition, % at 10 µM. actives 0.21% (n = 360,000). AID 624204;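 active = inhibition at least 30% at 10 µM, raw YFP signal under a set limit, fluorescence ratio 0.5 to 1.5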
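system = hSENP1 catalytic domain, recombinant | reagent = SFCypet-SUMO1-SFYpet substrate at 25 nM | doses = one dose per compound, 10 µM, 0.5% DMSO | incubation = enzyme reaction for 50 min at room temperature, dark | measured by = FRET, CFP and YFP emission | controls = no-enzyme low, enzyme-DMSO high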
SENP8 conf: confirmation of human SENP8 protease inhibitors | shares compounds with SENP7 block | Recombinant SENP8, Z-RLRGG-aminoluciferin luminescence, 60 min | inhibition, % at 12.5 µM | actives 40% (n = 6,200);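 active = mean inhibition across replicates above about 50%, limit read from the data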
SENP6 confirm: confirmation of human SENP6 protease inhibitors; shares compounds with SENP7 block; recombinant SENP6, Z-RLRGG-aminoluciferin luminescence; inhibition, % at 12.5 µM; actives 58% (n = 6,200)
SENP7 confirm: human SENP7 inhibition, confirmed | actives 69% (n = 6,200) | inhibition, % at 12.5 µM | shares compounds with SENP7 block | recombinant SENP7, Z-RLRGG-aminoluciferin luminescence, 40 min
Casp3 select: caspase-3 inhibition (SENP selectivity assay) | shares compounds with SENP7 block | purified caspase-3, Z-DEVD-aminoluciferin luminescence, 60 min | inhibition, % at 12.5 µM | actives 60% (n = 6,200);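 active = mean inhibition above about 50%, limit read from the data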
Luc interf: interferes with luciferase luminescence in SENP counter-screen; inhibition, % at 12.5 µM; shares compounds with SENP7 block; AID 488919; Pre-incubated SENP8/Z-RLRGG-aminoluciferin, luciferase luminescence interference; actives 39% (n = 6,200);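 active = mean inhibition above about 50% when retested at one dose, limit read from the data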
A number is an active result. Hits are enriched below; roughly 2.9% of the tested compounds scored in any of these assays.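 The calls were made as follows, unless noted: active = mean inhibition above about 50% in the one-dose retest (limit read from the data); inactive = the rest.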

`O=C(Nc1ccc(Cl)cc1)Nc1ccccc1Sc1ncc([N+](=O)[O-])s1` gave SENP8 block-1 inactive, HSP90 inh inactive, SENP8 block-2 96, SENP6 inh 99, SENP7 block 95, SENP1 inh inactive, SENP8 conf 100, SENP6 confirm 101, SENP7 confirm 104, Casp3 select 100 and Luc interf inactive.
`Cc1ccc(CONC(=O)c2cccc(C)c2)cc1` gave SENP8 block-1 inactive, SENP8 block-2 inactive, SENP6 inh 65, SENP7 block inactive, SENP1 inh inactive, SENP8 conf inactive, SENP6 confirm inactive, SENP7 confirm 78, Casp3 select 77 and Luc interf 56.
For O=C(Nc1nnc(-c2ccccc2)s1)c1ccccc1F the results were SENP8 block-1 inactive, HSP90 inh inactive, SENP8 block-2 inactive, SENP6 inh inactive, SENP7 block inactive and SENP1 inh inactive.
`CC(=O)Nc1nc(-c2cc([N+](=O)[O-])cs2)cs1` gave SENP8 block-1 inactive, HSP90 inh inactive, SENP8 block-2 inactive, SENP6 inh inactive, SENP7 block inactive and SENP1 inh inactive.
`Cc1cc(C(=O)CSc2nnnn2C)c(C)n1Cc1ccco1` gave SENP8 block-1 inactive, HSP90 inh inactive, SENP8 block-2 inactive, SENP6 inh inactive, SENP7 block inactive and SENP1 inh inactive.
For CCCCC(=O)Nc1cc2nn(-c3ccc(OC)cc3)nc2cc1C the results were SENP8 block-1 inactive, HSP90 inh inactive, SENP8 block-2 inactive, SENP6 inh inactive, SENP7 block inactive and SENP1 inh inactive.
For CCOC(=O)C1CCN(CC(C)(C)NS(=O)(=O)c2ccc(Cl)cc2)CC1 the results were SENP8 block-1 inactive, HSP90 inh inactive, SENP8 block-2 inactive, SENP6 inh inactive, SENP7 block inactive and SENP1 inh inactive.
`O=C(CC(=O)NCc1ccc(Cl)cc1)NCc1ccccc1` gave SENP8 block-1 inactive, HSP90 inh inactive, SENP8 block-2 inactive, SENP6 inh inactive, SENP7 block inactive and SENP1 inh inactive.
O=C(Nc1ccc(F)c(Cl)c1)c1ccc2c(c1)OCO2 was read as SENP8 block-1 inactive, HSP90 inh inactive, SENP8 block-2 81, SENP6 inh 88, SENP7 block 76, SENP1 inh inactive, SENP8 conf inactive, SENP6 confirm 90, SENP7 confirm 100, Casp3 select 84 and Luc interf inactive.
CN(C)C(CNc1ccc(S(C)(=O)=O)cc1[N+](=O)[O-])c1ccccc1 (stereo not given) was read as SENP8 block-1 inactive, HSP90 inh inactive, SENP8 block-2 inactive, SENP6 inh 65, SENP7 block inactive, SENP1 inh inactive, SENP8 conf inactive, SENP6 confirm inactive, SENP7 confirm inactive, Casp3 select inactive and Luc interf inactive.
`C/C(=N\NC(=O)c1ccc2ccccc2c1)c1cccs1` gave SENP8 block-1 inactive, HSP90 inh inactive, SENP8 block-2 69.9, SENP6 inh 84.1, SENP7 block 83.3, SENP1 inh inactive, SENP8 conf 54.2, SENP6 confirm 52.8, SENP7 confirm 92.8, Casp3 select 84.1 and Luc interf inactive.
For Cc1ccc(CCC(=O)NCc2ccccc2)o1 the results were SENP8 block-1 inactive, HSP90 inh inactive, SENP8 block-2 inactive, SENP6 inh inactive, SENP7 block inactive and SENP1 inh inactive.
Screening CC(C)(CNC(=O)c1cccs1)CNC(=O)c1cccs1 returned SENP8 block-1 inactive, HSP90 inh inactive, SENP8 block-2 inactive, SENP6 inh inactive, SENP7 block 84, SENP1 inh inactive, SENP8 conf inactive, SENP6 confirm inactive, SENP7 confirm inactive, Casp3 select inactive and Luc interf inactive.
Screening Cc1nc2nc(-c3ccc(F)cc3)cn2nc1C returned SENP8 block-1 inactive, HSP90 inh inactive, SENP8 block-2 71, SENP6 inh 67, SENP7 block inactive, SENP1 inh inactive, SENP8 conf inactive, SENP6 confirm 92, SENP7 confirm 100, Casp3 select 97 and Luc interf 54.
For Cc1c(C(=O)Nc2nccs2)oc2ccc(F)cc12 the results were SENP8 block-1 inactive, SENP8 block-2 inactive, SENP6 inh inactive, SENP7 block inactive and SENP1 inh inactive.
`CCOC(=O)N/N=C/c1ccccc1F` gave SENP8 block-1 inactive, HSP90 inh inactive, SENP8 block-2 inactive, SENP6 inh inactive, SENP7 block inactive and SENP1 inh inactive.
`O=C(O)c1cc(-c2ccc3ccccc3c2)nc2ccc(F)cc12` gave SENP8 block-1 inactive, HSP90 inh inactive, SENP8 block-2 66, SENP6 inh 73, SENP7 block inactive, SENP1 inh inactive, SENP8 conf inactive, SENP6 confirm inactive, SENP7 confirm inactive, Casp3 select inactive and Luc interf inactive.
COc1ccc2c(c1)oc(=O)c1cc(OC)ccc12 was read as SENP8 block-1 inactive, HSP90 inh inactive, SENP8 block-2 inactive, SENP6 inh 65.3, SENP7 block 79.6, SENP1 inh inactive, SENP8 conf inactive, SENP6 confirm inactive, SENP7 confirm 62.7, Casp3 select 65.1 and Luc interf inactive.
Cc1c(C(=O)/C=C/c2cccs2)oc2ccc(F)cc12 was read as SENP8 block-1 inactive, HSP90 inh inactive, SENP8 block-2 inactive, SENP6 inh 51.6, SENP7 block inactive, SENP1 inh inactive, SENP8 conf inactive, SENP6 confirm inactive, SENP7 confirm inactive, Casp3 select inactive and Luc interf inactive.
Screening O=C1C(Cl)=C(Nc2cccc(O)c2)C(=O)N1Cc1ccccc1 returned SENP8 block-1 inactive, HSP90 inh inactive, SENP8 block-2 inactive, SENP6 inh inactive, SENP7 block inactive and SENP1 inh inactive.
`N#Cc1c(N)n(CCNC(=O)c2ccc(Cl)cc2)c2nc3ccccc3nc12` gave SENP8 block-1 inactive, HSP90 inh inactive, SENP8 block-2 inactive, SENP6 inh 70, SENP7 block inactive, SENP1 inh inactive, SENP8 conf inactive, SENP6 confirm inactive, SENP7 confirm inactive, Casp3 select inactive and Luc interf inactive.
Screening OC[C@@H]1CN(Cc2ccc3c(c2)OCO3)C[C@H](n2cnc3c(NC4CCC4)ncnc32)O1 returned SENP8 block-1 inactive and SENP1 inh inactive.
COc1ccc(Nc2nc3c(C)cccc3cc2C#N)c(OC)c1 was read as SENP8 block-1 inactive, HSP90 inh inactive, SENP8 block-2 inactive, SENP6 inh inactive, SENP7 block inactive and SENP1 inh inactive.
